How the values were obtained:
CYP2D6 = CYP2D6 (Homo sapiens, UniProt P10635); test: CYP inhibition, LC–MS/MS assay in human liver microsomes; format: in vitro ADME; details: pooled human liver microsomes, probe bufuralol
Summary of the method: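 Follow-up CYP panel in pooled human liver microsomes with CYP-specific probe substrates; CYP-specific metabolites quantified by LC-MS/MS. Test compound at 10 μM. Percent inhibition reported.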

[1] = toxicokinetics in 90-day toxicity study; format: in vivo, rat; details: for AUC(0-t) / Cmax: female, rat, plasma, po; for AUC(0-t): AUC0-24h
Summary of the method: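 In the 90-day dietary study (10, 30, 100 mg/kg bw/day), plasma taken at 6 time points over 24 h on Day 7, Week 6 and Week 13, assayed by validated LC-MS/MS. […] Accumulation ratio = AUC0-24h at Week 6 or 13 / Day 7.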

[2] = Sprague-Dawley [Crl:CD(SD)], 10 mg/kg, Day 7, 10 mg/kg bw, F
[3] = Sprague-Dawley [Crl:CD(SD)], 10 mg/kg, Week 13, 10 mg/kg bw, F
[4] = Sprague-Dawley [Crl:CD(SD)], 30 mg/kg, Day 7, 30 mg/kg bw, F
[5] = Sprague-Dawley [Crl:CD(SD)], 30 mg/kg, Week 13, 30 mg/kg bw, F
[6] = Sprague-Dawley [Crl:CD(SD)], 100 mg/kg, Day 7, 100 mg/kg bw, F
[7] = Sprague-Dawley [Crl:CD(SD)], 100 mg/kg, Week 13, 100 mg/kg bw, F

CYP2D6, sequence (P10635 whole entry): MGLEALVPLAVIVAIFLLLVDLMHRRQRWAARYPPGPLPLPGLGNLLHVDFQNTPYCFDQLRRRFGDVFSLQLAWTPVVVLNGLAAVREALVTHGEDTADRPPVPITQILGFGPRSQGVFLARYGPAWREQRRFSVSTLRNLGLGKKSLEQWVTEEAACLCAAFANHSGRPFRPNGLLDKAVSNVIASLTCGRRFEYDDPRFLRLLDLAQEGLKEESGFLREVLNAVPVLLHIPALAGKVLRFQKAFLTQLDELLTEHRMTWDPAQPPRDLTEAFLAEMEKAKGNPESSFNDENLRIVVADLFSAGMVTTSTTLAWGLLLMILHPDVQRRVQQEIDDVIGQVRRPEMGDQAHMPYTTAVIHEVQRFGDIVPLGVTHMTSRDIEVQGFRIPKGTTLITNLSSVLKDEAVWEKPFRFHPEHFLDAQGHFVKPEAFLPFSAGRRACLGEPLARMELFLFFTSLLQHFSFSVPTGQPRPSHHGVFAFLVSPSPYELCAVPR

Cc1noc(C)c1Cn1cc(N2C(=O)CN(Cc3cccc(O)c3)C2=O)cn1 [S6821, 3-(1-((3,5-dimethylisoxazol-4-yl)methyl)-1H-pyrazol-4-yl)-1-(3-hydroxybenzyl)imidazolidine-2,4-dione]
inhibition at 10 µM (CYP2D6): -2%
Cmax and AUC0-24h higher than predicted from a linear relationship ([1]; 100 mg/kg bw/day, females): ~1.3 fold
Cmax and AUC0-24h lower than predicted from a linear relationship ([1]; 100 mg/kg bw/day, males): ~32%
AUC0-24h/dose ([1]; Day 7, 10 mg/kg bw, F): 12.2 ng·h/mL/mg/kg
AUC0-24h Ratio ([1]; Day 7, 10 mg/kg bw, F): 1
Cmax Ratio ([1]; Day 7, 10 mg/kg bw, F): 1
AUC0-24h/dose ([1]; Day 7, 10 mg/kg bw, M): 11.8 ng·h/mL/mg/kg
AUC0-24h Ratio ([1]; Day 7, 10 mg/kg bw, M): 1
Cmax Ratio ([1]; Day 7, 10 mg/kg bw, M): 1
AUC0-24h/dose ([1]; Day 7, 30 mg/kg bw, F): 14.5 ng·h/mL/mg/kg
AUC0-24h Ratio ([1]; Day 7, 30 mg/kg bw, F): 3.5
Cmax Ratio ([1]; Day 7, 30 mg/kg bw, F): 3.8
AUC0-24h/dose ([1]; Day 7, 30 mg/kg bw, M): 9.83 ng·h/mL/mg/kg
AUC0-24h Ratio ([1]; Day 7, 30 mg/kg bw, M): 2.5
Cmax Ratio ([1]; Day 7, 30 mg/kg bw, M): 2.8
AUC0-24h/dose ([1]; Day 7, 100 mg/kg bw, F): 15.0 ng·h/mL/mg/kg
AUC0-24h Ratio ([1]; Day 7, 100 mg/kg bw, F): 12.3
Cmax Ratio ([1]; Day 7, 100 mg/kg bw, F): 13.7
AUC0-24h/dose ([1]; Day 7, 100 mg/kg bw, M): 8.44 ng·h/mL/mg/kg
AUC0-24h Ratio ([1]; Day 7, 100 mg/kg bw, M): 7.2
Cmax Ratio ([1]; Day 7, 100 mg/kg bw, M): 6.8
ACUM Ratio ([1]; Week 6, 10 mg/kg bw, F): 0.93
AUC0-24h/dose ([1]; Week 6, 10 mg/kg bw, F): 11.3 ng·h/mL/mg/kg
AUC0-24h Ratio ([1]; Week 6, 10 mg/kg bw, F): 1
Cmax Ratio ([1]; Week 6, 10 mg/kg bw, F): 1
ACUM Ratio ([1]; Week 6, 10 mg/kg bw, M): 1.07
AUC0-24h/dose ([1]; Week 6, 10 mg/kg bw, M): 12.6 ng·h/mL/mg/kg
AUC0-24h Ratio ([1]; Week 6, 10 mg/kg bw, M): 1
Cmax Ratio ([1]; Week 6, 10 mg/kg bw, M): 1
ACUM Ratio ([1]; Week 6, 30 mg/kg bw, F): 0.76
AUC0-24h/dose ([1]; Week 6, 30 mg/kg bw, F): 11.0 ng·h/mL/mg/kg
AUC0-24h Ratio ([1]; Week 6, 30 mg/kg bw, F): 2.9
Cmax Ratio ([1]; Week 6, 30 mg/kg bw, F): 2.8
ACUM Ratio ([1]; Week 6, 30 mg/kg bw, M): 0.99
AUC0-24h/dose ([1]; Week 6, 30 mg/kg bw, M): 9.77 ng·h/mL/mg/kg
AUC0-24h Ratio ([1]; Week 6, 30 mg/kg bw, M): 2.3
Cmax Ratio ([1]; Week 6, 30 mg/kg bw, M): 2.3
ACUM Ratio ([1]; Week 6, 100 mg/kg bw, F): 0.87
AUC0-24h/dose ([1]; Week 6, 100 mg/kg bw, F): 13.0 ng·h/mL/mg/kg
AUC0-24h Ratio ([1]; Week 6, 100 mg/kg bw, F): 11.5
Cmax Ratio ([1]; Week 6, 100 mg/kg bw, F): 15.1
ACUM Ratio ([1]; Week 6, 100 mg/kg bw, M): 0.90
AUC0-24h/dose ([1]; Week 6, 100 mg/kg bw, M): 7.58 ng·h/mL/mg/kg
AUC0-24h Ratio ([1]; Week 6, 100 mg/kg bw, M): 6.0
Cmax Ratio ([1]; Week 6, 100 mg/kg bw, M): 4.1
ACUM Ratio ([1]; Week 13, 10 mg/kg bw, F): 1.02
AUC0-24h/dose ([1]; Week 13, 10 mg/kg bw, F): 12.5 ng·h/mL/mg/kg
AUC0-24h Ratio ([1]; Week 13, 10 mg/kg bw, F): 1
Cmax Ratio ([1]; Week 13, 10 mg/kg bw, F): 1
ACUM Ratio ([1]; Week 13, 10 mg/kg bw, M): 1.04
AUC0-24h/dose ([1]; Week 13, 10 mg/kg bw, M): 12.3 ng·h/mL/mg/kg
AUC0-24h Ratio ([1]; Week 13, 10 mg/kg bw, M): 1
Cmax Ratio ([1]; Week 13, 10 mg/kg bw, M): 1
ACUM Ratio ([1]; Week 13, 30 mg/kg bw, F): 0.79
AUC0-24h/dose ([1]; Week 13, 30 mg/kg bw, F): 11.5 ng·h/mL/mg/kg
AUC0-24h Ratio ([1]; Week 13, 30 mg/kg bw, F): 2.8
Cmax Ratio ([1]; Week 13, 30 mg/kg bw, F): 2.4
ACUM Ratio ([1]; Week 13, 30 mg/kg bw, M): 1.03
AUC0-24h/dose ([1]; Week 13, 30 mg/kg bw, M): 10.2 ng·h/mL/mg/kg
AUC0-24h Ratio ([1]; Week 13, 30 mg/kg bw, M): 2.5
Cmax Ratio ([1]; Week 13, 30 mg/kg bw, M): 3.1
ACUM Ratio ([1]; Week 13, 100 mg/kg bw, F): 1.11
AUC0-24h/dose ([1]; Week 13, 100 mg/kg bw, F): 16.7 ng·h/mL/mg/kg
AUC0-24h Ratio ([1]; Week 13, 100 mg/kg bw, F): 13.4
Cmax Ratio ([1]; Week 13, 100 mg/kg bw, F): 12.9
ACUM Ratio ([1]; Week 13, 100 mg/kg bw, M): 1.10
AUC0-24h/dose ([1]; Week 13, 100 mg/kg bw, M): 9.25 ng·h/mL/mg/kg
AUC0-24h Ratio ([1]; Week 13, 100 mg/kg bw, M): 7.5
Cmax Ratio ([1]; Week 13, 100 mg/kg bw, M): 9.1
AUC(0-t) [1, 2]: 122 ng·h/mL
AUC(0-t) [1, 3]: 125 ng·h/mL
Cmax [1, 2]: 7.22 ng/mL
Cmax [1, 3]: 8.32 ng/mL
AUC(0-t) [1, 4]: 436 ng·h/mL
AUC(0-t) [1, 5]: 344 ng·h/mL
Cmax [1, 4]: 27.7 ng/mL
Cmax [1, 5]: 19.8 ng/mL
AUC(0-t) [1, 6]: 1500 ng·h/mL
AUC(0-t) [1, 7]: 1670 ng·h/mL
Cmax [1, 6]: 99 ng/mL
Cmax [1, 7]: 107 ng/mL
AUC(0-t) ([1]; Sprague-Dawley, 10 mg/kg, Week 6, 10 mg/kg bw, F): 113 ng·h/mL

Source: paper PMC5615838 (Toxicology Reports, 2016)
